Assay results taken from PubChem BioAssay AID624075 (Broad Institute, 2012).
Calls of active or inactive are those of the source.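 How the source made its calls: active means fitted curve reaches -35% activity change at a concentration no higher than twice the top valid tested dose; inactive means the rest, including activity in the opposite direction.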

How the values were obtained:
[1] = P. aeruginosa PAK growth delay under chelation, dose response, whole organism, PAK strain, OD600, EDDHA, dry powder, set 4 (AID 624075); conditions: P. aeruginosa PAK growth with EDDHA, OD600, 28 h; at 100 µM (top of the series)
Summary of the method: (§1)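 Material: Wild-type Pseudomonas aeruginosa PAK bacterial culture | Also added: EDDHA, 2 µM | Doses: Concentration series from 100 µM down to 15 nM final | Buffer or medium: Succinate M9 medium, pH 7.0 | Signal: Absorbance at 600 nm as growth measure | Timing: 28 h growth at 30 °C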

[2] = system: P. aeruginosa PAK growth with EDDHA, OD600, 28 h; assay: as above
Summary of the method: as §1

**Q.** Which activity change, negative = growth inhibition [1] does the source give for CCCCC(C#N)c1ccc(F)cn1 (stereo not drawn) here?
**A.** -7.64% (inactive)

**Q.** With N#CC(c1ccc(Cl)cc1)c1ncccc1Cl (stereo not drawn) as the compound, how does the activity change, negative = growth inhibition [1] read?
**A.** -18.1% (inactive)

**Q.** For COCCC(C#N)c1ccc(F)cc1 (stereo not drawn), which activity change, negative = growth inhibition [1] is on record?
**A.** -1.57% (inactive)

**Q.** Which activity change, negative = growth inhibition [1] does the source give for CCCCC(c1ccc(Cl)cc1)c1nn[nH]n1 (stereo not drawn) here?
**A.** -6.42% (inactive)

**Q.** Which activity change, negative = growth inhibition [1] does the source give for COCCNC(C#N)c1ccc(Cl)cc1 (stereo not drawn) here?
**A.** -2.09% (inactive)

**Q.** With N#CC(c1ccc(Cl)cc1)c1ccc(Cl)cn1 (stereo not drawn) as the compound, how does the activity change, negative = growth inhibition [1] read?
**A.** -13.9% (inactive)

**Q.** Which AC35 [2] does the source give for N#CC(c1ccc(F)cc1)c1cccc(C(F)(F)F)n1 (stereo not drawn) here?
**A.** 88.7 µM

**Q.** Which AC35 [2] does the source give for N#CC(c1ccc(Cl)cc1)c1cccc(C(F)(F)F)n1 (stereo not drawn) here?
**A.** 71.1 µM
